An excerpt weighted towards active compounds, which were near 1.5% of everything screened.
EBI2 antag = blocks human EBI2 receptor beta-arrestin signaling | P32249 | EBI2 beta-arrestin recruitment, luminescence, 7a,25-OHC stimulated | inhibition, % at 5 µM | hit rate 0.81% among 360,000; in the data active = inhibition above about 38%;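 also: enzyme fragment complementation signal reports receptor beta-arrestin coupling in cells; 0% = agonist plus DMSO wells and 100% = wells without agonist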
CCR6 antag = blocks CCL20-driven beta-arrestin recruitment at human CCR6; P51684; CHO-K1 CCR6 PathHunter beta-arrestin, luminescence, CCL20-stimulated; inhibition, % at 20 µM; hit rate 0.49% among 340,000; AID 493098;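 active = compounds whose inhibition of the agonist-driven luminescence signal at 20 µM reaches about 50%, limit read from the data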;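 also: cells stimulated with CCL20 at 14 nM final; plate controls were DMSO with CCL20 for no effect and DMSO without agonist for full effect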
CXCR6 inh = inhibitors of human CXCR6 receptor; O00574; CHO-K1 PathHunter CXCR6 beta-arrestin, luminescence; inhibition, % at 20 µM; hit rate 0.36% among 360,000; in the data active = inhibition above about 34%, passing the limit was not always enough;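 also: antagonist mode with CXCL16 agonist at 10 nM final; 0% = 10 nM CXCL16 with DMSO and 100% = unstimulated wells without agonist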
Target sequence (O00574 whole entry, looked up): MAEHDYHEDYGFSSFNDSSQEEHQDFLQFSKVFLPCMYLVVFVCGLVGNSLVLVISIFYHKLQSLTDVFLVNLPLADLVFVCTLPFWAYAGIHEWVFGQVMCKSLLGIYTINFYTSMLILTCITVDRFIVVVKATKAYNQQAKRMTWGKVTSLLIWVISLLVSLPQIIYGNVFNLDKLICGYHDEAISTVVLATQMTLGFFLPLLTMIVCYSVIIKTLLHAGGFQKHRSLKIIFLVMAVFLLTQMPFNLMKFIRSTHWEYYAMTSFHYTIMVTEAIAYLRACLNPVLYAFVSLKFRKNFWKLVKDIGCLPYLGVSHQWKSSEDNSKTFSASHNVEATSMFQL
APJ ag = activates the human apelin receptor APJ; hit rate 0.11% among 330,000; P35414; activation, % at 20 µM; CHO-K1 APJ PathHunter beta-arrestin, luminescence; 0% DMSO wells, 100% apelin;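 active = activation more than six SD over the plate average, tested at 20 µM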;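 also: 0% = DMSO alone and 100% = apelin-13 at 10 nM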
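Incubation: overnight seeding, 90 min compound at 25 °C, 1 h detection; test system: PathHunter CHO-K1 APJ (AGTRL-1) beta-arrestin reporter cells; amount: 1000 cells/well; doses: one dose, 20 µM compound, 1% DMSO; measured by: beta-gal luminescence; measure: agonist-driven arrestin binding to APJ; benchmarks: negative DMSO alone, positive Apelin-13 at 10 nM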
APJ antagonist = APJ receptor antagonism; CHO-K1 APJ beta-arrestin complementation, luminescence; inhibition, % at 20 µM; hit rate 0.32% among 330,000;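 active = inhibition above about 40% at 20 µM, limit read from the data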;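 also: cells challenged with 10 nM apelin-13 agonist together with compound; plate controls were apelin-13 plus DMSO wells for no effect and DMSO wells lacking apelin-13 for full effect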
EBI2 conf = EBI2 (human) antagonism, single concentration confirmation; shares compounds with EBI2 antag; EBI2 beta-arrestin luminescence, 7a,25-OHC antagonism; inhibition, % at 5 µM; hit rate 29% among 2,400;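 active = inhibition of at least 50%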
EBI2 ag = EBI2 agonism counter-screen; AID 652000; EBI2-expressing cells, agonist mode, luminescence, 60 min; 0% vehicle, 100% 7α,25-dihydroxycholesterol control; shares compounds with EBI2 antag; 2,400 tested, under 10 active; activation, % at 5 µM;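 active = activation of at least 50%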
bGal cs = beta-galactosidase inhibition counter-screen; inhibition, % at 5 µM; shares compounds with EBI2 antag; hit rate 1% among 2,400; purified beta-galactosidase, luminescent Galacton Star, 15 min;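 active = replicate-average signal at least 3 plate SD below neutral wells, shown as high inhibition, flagging enzyme-inhibiting false positives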;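 also: 0% = DMSO wells with enzyme and 100% = wells lacking enzyme; higher means stronger loss of beta-gal luminescence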
An asterisk follows results filed as active; / = not tested or not shown.

SMILES	EBI2 antag	CCR6 antag	CXCR6 inh	APJ ag	APJ antagonist	EBI2 conf	EBI2 ag	bGal cs
Cc1ccc(CNC(=O)c2cc(=O)c3cc(C)ccc3o2)cc1	13	-2	-5	-5	12	/	/	/
C[C@@H]1CN([C@@H](C)CO)C(=O)c2cc(Br)cnc2O[C@H]1CN(C)C(=O)NC1CCCC1	-2	/	-1	/	/	/	/	/
CCc1ccc(-c2cc(C(=O)NCCCn3ccnc3)c3ccccc3n2)s1	/	/	/	0	5	/	/	/
CC1=NN(c2ccc(C)cc2)C(=O)/C1=C\C=C\c1ccccc1	-6	12	5	-1	8	/	/	/
COc1cccc(NC(=O)c2ccc3c(c2)C(=O)N(CC2CCCO2)C3=O)c1 (stereo not given)	60*	1	-3	-2	1	32	0	8
CCN(CC)c1ccc(/C=N/NC(=O)Nc2ccccc2)cc1	40*	0	-5	-5	9	52*	0	-10
COc1ccc(OCc2nnc(SCC(=O)N3C(C)CCCC3C)o2)cc1 (stereo not given)	46*	21	-5	-4	3	24	1	7
COCCCN1C(=O)c2ccc(C(=O)Nc3ccccc3OC)cc2C1=O	8	1	-2	1	13	/	/	/
O=C1C=C(c2cc(C(F)(F)F)cc(C(F)(F)F)c2)C[C@@H](c2ccc(Cl)cc2)C1	60*	5	6	-1	11	37	-1	-15
COc1ccc([C@H]2CC(=O)C=C(c3cccc(OC)c3OC)C2)cc1OC	3	-2	-10	0	8	/	/	/
CCOC(=O)c1cnn(-c2nc(-c3ccc(F)cc3)cs2)c1C(F)(F)F	53*	7	-12	-2	-6	56*	1	6
Nc1nonc1-n1nnc(C(=O)N/N=C/c2ccccc2F)c1CN1CCc2ccccc21	6	9	2	-5	-7	/	/	/
O=C(/C=C/c1ccccc1Cl)N1CCN(c2ncccn2)CC1	60*	15	1	1	-5	39	-1	-20
COc1ccccc1/C=C/C(=O)Oc1cccc2cccnc12	0	13	3	-3	1	/	/	/
COC(=O)C1CCN(C(=O)/C=C/c2ccc(OC)cc2)CC1	87*	7	-1	-3	-1	76*	2	-2
Cc1c(C(=O)N(C)C)sc2nc(-c3ccccn3)[nH]c(=O)c12	-6	29	-4	-8	5	/	/	/
CNc1ccc(/C=C(\C#N)c2ccccn2)cc1[N+](=O)[O-]	5	9	6	-3	3	/	/	/
Cc1cccc(CN(Nc2ccccc2)c2ccccc2)n1	12	/	5	/	/	/	/	/
O=C(O)c1cccc(-c2csc(C(O)c3ccccc3)n2)c1 (stereo not given)	1	/	5	/	/	/	/	/
COc1ccc2oc(C(=O)N3CCN(C(c4ccccc4)c4ccccc4)CC3)c(C)c2c1	92*	20	5	-1	10	68*	3	8
Cc1ccc(C(=O)COC(=O)CCS(=O)(=O)c2ccccc2)cc1[N+](=O)[O-]	5	29	26	-9	39	/	/	/
O=C(NCC(c1ccccc1Cl)N1CCCC1)C1CCN(C(=O)Nc2ccccc2)CC1 (stereo not given)	53*	10	-2	-4	-5	14	0	-13
COCCN=c1scc(-c2cccs2)n1/N=C(\C)c1ccco1	-1	17	3	-3	9	/	/	/
O=C1/C(=C\c2ccc(Cl)cc2)CCC1CNc1ccc(Cl)cc1 (stereo not given)	47*	17	3	/	/	11	1	8
CN(C)CCCNc1nc2cc(-c3cnn(C)c3)sc2c(=O)n1C	-2	/	1	/	/	/	/	/
SMILES	EBI2 antag	CCR6 antag	CXCR6 inh	APJ ag	APJ antagonist	EBI2 conf	EBI2 ag	bGal cs
O=C(/C=C/c1cccc([N+](=O)[O-])c1)N1CCN(Cc2ccc3c(c2)OCO3)CC1	50*	0	-11	3	6	31	1	0
O=C1NC[C@H](CCCCN2CCN(CCC3CCCCC3)C(=O)C2=O)N(CC2CCCCC2)C1=O	-6	/	1	/	/	/	/	/
CCOC(=O)C1CN(S(=O)(=O)c2ccc(C)cc2)CCN1S(=O)(=O)c1ccc(C)cc1 (stereo not given)	44*	13	-3	3	-7	8	-1	-13
O=C(c1cc(-c2ccc(F)cc2)no1)N1CCN(Cc2ccc3c(c2)OCO3)CC1	76*	0	-10	-5	20	49	1	3
COc1ccc(NC(=O)c2ccc(C(=O)c3cc(OC)ccc3OC)cc2)cc1	48*	6	-5	-3	2	6	0	6
COc1cccc(NC(=O)N(C)C[C@@H]2Oc3cc(Br)ccc3S(=O)(=O)N([C@@H](C)CO)C[C@H]2C)c1	-5	/	6	/	/	/	/	/
O=C(NCCC1=CCCCC1)C1CCCN(S(=O)(=O)c2ccccc2)C1 (stereo not given)	-5	5	2	-3	14	/	/	/
Cc1ccc(CNC(=O)C2CCN(S(=O)(=O)c3c(C)noc3/C=C/c3ccco3)CC2)cc1	65*	16	11	-4	-2	49	2	2
COc1ccc(NC(=O)c2ccc(COCC(F)(F)C(F)F)cc2)cc1	44*	16	-6	-2	-10	21	0	-17
O=C1C=C(Nc2ccc(Cl)cc2)CC(c2ccccc2)C1 (stereo not given)	70*	16	-2	-1	6	55*	0	8
COc1ccc(CC(=O)N2CCC(c3ccccc3)C2)cc1 (stereo not given)	48*	4	-7	-3	-3	43	0	6
CCN(C(=O)COC(=O)c1cccnc1SC)C1CCCCC1	13	4	-6	-1	8	/	/	/
CCOc1ccc(/C=N/NC(=S)NC2CC3CC2C2C=CCC32)cc1 (stereo not given)	36	11	6	-1	15	/	/	/
O=[N+]([O-])c1ccccc1Nc1ccccc1	5	21	13	-4	24	/	/	/
Cc1cc(C)cc(NC(=O)C(=O)NCC2CCCO2)c1 (stereo not given)	-9	-3	-1	-3	14	/	/	/
O=C(/C=C/c1cccs1)N1CCC2(CC1)Oc1ccc(Cl)cc1C(=O)C21CC(c2ccccc2)=NO1 (stereo not given)	61*	7	0	0	10	40	-1	6

Screening results (PubChem)
